# Hits are enriched below; roughly 1.2% of the tested compounds scored in any of these assays.
# TRPN1 ag = zebrafish TRPN1 channel agonists, primary screen, cell-based, HEK293, calcium fluorescence. 0.18% of 220,000 active. HEK293 zebrafish TRPN1-YFP, Fluo-8 calcium fluorescence; 100% = response to 87 µM carbachol. activation, % at 3 µM;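 active = activation above its plate's cutoff, the mean activation of test wells on that plate plus 3 SD, cut at about 19% in these data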;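 note: 0% = DMSO alone and 100% = 87 µM carbachol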
#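 Material: zebrafish TRPN1-YFP in HEK293 cells. Doses: one dose of 3 µM, 0.3% DMSO. Incubation: dye 1 h 37 °C plus 30 min RT. Measured by: intracellular calcium fluorescence with Fluo-8.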
# CRFBP-R2 block = antagonists of CRF-BP/CRF-R2 complex, primary screen, cell-based, HEK293, calcium dye fluorescence, uHTS; CRF-induced calcium fluorescence; inhibition, % at 11.8 µM; 0.59% of 350,000 active; AID 588475, 2011;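 active = inhibition of the ligand-induced calcium signal above about 50% at the single tested concentration, limit read from the data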
# TRPML3 agonist = human TRPML3 channel agonists, primary screen, cell-based, HEK293 TRPML3-YFP, Fluo-8 calcium fluorescence, 3 µM; Mucolipin-3 (Homo sapiens), Q8TDD5; 100% = the carbachol control signal; activation, % at 3 µM; 0.29% of 220,000 active; AID 1448, 2008;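 active = activation above its plate's cutoff, the mean activation of the plate's test wells plus 3 SD, cut at about 12% in these data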;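 note: 0% = DMSO only wells and 100% = carbachol wells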
# Target sequence (Q8TDD5 whole entry, looked up): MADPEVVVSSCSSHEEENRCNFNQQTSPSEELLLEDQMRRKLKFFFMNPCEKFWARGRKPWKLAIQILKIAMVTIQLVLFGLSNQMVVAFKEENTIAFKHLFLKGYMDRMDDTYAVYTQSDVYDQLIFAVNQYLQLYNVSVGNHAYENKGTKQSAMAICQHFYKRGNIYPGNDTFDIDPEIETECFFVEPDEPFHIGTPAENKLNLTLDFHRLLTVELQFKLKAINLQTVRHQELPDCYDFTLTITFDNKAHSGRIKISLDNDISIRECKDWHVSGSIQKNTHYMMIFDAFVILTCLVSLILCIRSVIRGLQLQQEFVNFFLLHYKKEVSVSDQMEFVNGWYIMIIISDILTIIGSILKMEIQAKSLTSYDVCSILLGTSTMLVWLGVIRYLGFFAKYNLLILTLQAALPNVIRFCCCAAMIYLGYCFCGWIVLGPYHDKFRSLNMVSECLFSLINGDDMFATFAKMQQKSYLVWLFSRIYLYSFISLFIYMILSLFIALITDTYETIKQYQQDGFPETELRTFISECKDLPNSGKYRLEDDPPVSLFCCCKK
#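 Test system: HEK293 cells stably carrying human TRPML3-YFP; Doses: single dose, 3 µM final nominal compound, 0.3% DMSO final; Schedule: dye loading 1 h 37 °C then 30 min ambient, 125 s read; Technique: Fluo-8 calcium fluorescence; Benchmarks: high control carbachol 87 µM, low control DMSO.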
# CRFBP-R2 agonist = agonists of CRF-BP/CRF-R2 complex, primary screen, cell-based, HEK293, calcium dye fluorescence, uHTS | 0.46% of 350,000 active | CRF-binding protein / CRF receptor 2 complex (human) | activation, % at 13.2 µM | calcium dye fluorescence (FLIPR); percent of saturating CRF peptide response;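 active = activation of at least 50%, plus an integration ratio under a set limit after plate pattern correction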;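 note: plate controls were neutral control wells without compound for no effect and CRF at EC100 for full effect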
# TRPN1 counter = zebrafish TRPN1 channel agonists, counter-screen for TRPML3 agonist project, cell-based, HEK293 TRPN1-YFP, Fluo-8 calcium; shares compounds with TRPML3 agonist; Fluo-8 calcium fluorescence; scaled: carbachol wells 100%, DMSO wells 0%; activation, % at 3 µM; 10% of 310 active;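 active = mean activation over replicates above a set limit taken from the earlier TRPN1 channel primary screen, cut at about 19% in these data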;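 note: 100% = carbachol and 0% = 0.3% DMSO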
# TRPML3 ag conf = human TRPML3 channel agonists, confirmation, cell-based, HEK293 TRPML3-YFP, Fluo-8 calcium, triplicate | shares compounds with TRPML3 agonist | Fluo-8 calcium fluorescence; 100% set by carbachol, 0% by DMSO | activation, % at 3 µM | 80% of 310 active | AID 1526, 2009;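 active = activation above a set limit derived from the earlier primary screen, cut at about 12% in these data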
# Numbers without * were called inactive; · = no result given.
SMILES,TRPN1 ag,CRFBP-R2 block,TRPML3 agonist,CRFBP-R2 agonist,TRPN1 counter,TRPML3 ag conf
COc1ccc(C(=O)CSc2nnn(-c3cccc(NC(C)=O)c3)n2)cc1,7,-53,12*,69*,12,21*
O=[N+]([O-])c1ccc(/C=C/c2ccc3cccc(O)c3n2)cc1,·,18,·,0,·,·
Cc1c(C(=O)NCc2ccccn2)sc2nc(-c3ccc(F)cc3)cn12,2,-19,2,2,·,·
COc1ccccc1N1CCN(C(=O)C2CCCCN2S(=O)(=O)c2ccc(C)cc2)CC1 (stereo not given),1,9,14*,-3,0,11
CC1C2CC(C(S(=O)(=O)N3CCOCC3)C2=O)C1(C)C (stereo not given),1,-1,2,6,·,·
COC(=O)c1cc(OC)c(OC)cc1NC(=O)c1ccccc1C,0,-11,1,-1,·,·
O=C(NNC(=S)NC(=O)c1cccc([N+](=O)[O-])c1)c1ccc(O)cc1,·,0,·,0,·,·
Cc1csc(=NC(=O)c2ccccc2)n1Cc1ccco1,-2,27,-1,-2,·,·
O=C(Cc1ccc(Cl)c(Cl)c1)Nc1ccccc1N1CCOCC1,0,3,51*,0,1,67*
Cc1cc(C)c(S(=O)(=O)N2CCCCC2)cc1N(C)S(=O)(=O)c1ccc(Cl)cc1,0,20,68*,9,-1,69*
Cc1ccccc1N1CCN(S(=O)(=O)c2ccccc2)CC1,-1,11,65*,2,-2,36*
Cc1ccc(NC2=C(Cl)C(=O)OC2NC(=O)c2ccccc2)cc1 (stereo not given),-1,10,0,-1,·,·
CC12CCC(C(=O)N(CSC(=S)N/N=C\c3ccccc3O)C1=O)C2(C)C (stereo not given),0,17,67*,-1,2,2
O=C1OCCN1/N=C/c1ccc([N+](=O)[O-])o1,1,-3,0,3,·,·
COc1ccc(Cl)cc1C(=O)CSc1nnnn1C1CCCC1,-1,20,74*,-2,-1,51*
Cc1ccc(S(=O)(=O)N2C(=S)SCC2(C)C)cc1,2,·,28*,·,3,47*
C=C1CCC(C)C(C)(CCC2=CCOC2=O)C/C=C\C=C/1C(=O)O (stereo not given),·,-9,·,0,·,·
O=c1c(Cl)c(Cl)cnn1Cc1nnc(-c2ccccc2Br)o1,7,-220,18*,157*,15,37*
COc1ccc(/C=C2\C(=O)NC(=S)N2C(=O)c2ccc(F)cc2)cc1,14,-33,14*,36,16,10
CCCc1c(C)nn(C(=O)/C(C#N)=N/Nc2ccccc2[N+](=O)[O-])c1C,2,-2,3,1,·,·
Cc1cc(C)n(-c2nc(C)nc(NCc3ccccc3)n2)n1,3,-35,25*,28,3,23*
COc1ccc(/C=N\NC(=S)SCN2C(=O)C3CCC(C)(C2=O)C3(C)C)cc1 (stereo not given),-1,-21,39*,-2,0,0
COc1ccc(C)cc1S(=O)(=O)N(C)CC(=O)NC1CCCCC1,-1,12,0,-1,·,·
CCn1c(/C=C/N(C(C)=O)c2ccccc2)[n+](CC)c2ccc(Cl)cc21,3,6,0,1,·,·
O=S(=O)(c1ccc(Cl)cc1Br)N1CCCCC1,0,-11,15*,-1,-1,27*
SMILES,TRPN1 ag,CRFBP-R2 block,TRPML3 agonist,CRFBP-R2 agonist,TRPN1 counter,TRPML3 ag conf
CCN(CC)C(=S)SCC(=O)NC12CC3CC(CC(C3)C1)C2,0,-19,12*,-3,0,28*
COc1cccc(CN(Cc2ccco2)C(c2ccc(F)cc2)c2nnnn2C(C)(C)C)c1 (stereo not given),0,-44,25*,35,6,26*
CC1CCCN(S(=O)(=O)c2ccc(Br)s2)C1 (stereo not given),-1,-18,1,2,·,·
NC1=NC(=O)/C(=C\c2ccc(O)c([N+](=O)[O-])c2)S1,-1,-4,0,2,·,·
CC(C)(C)[C@]1(O)CCN2C[C@H]3c4ccccc4CCc4cccc(c43)[C@@H]2C1,-3,-24,25*,1,-1,42*
O=C(Nc1cccc(Cl)c1Cl)c1ccccc1OCC(=O)N1CCOCC1,·,3,·,-2,·,·
CN(CC(=O)O/N=C(\N)c1cccc([N+](=O)[O-])c1)S(=O)(=O)c1ccccc1,0,-20,96*,2,2,36*
CC1(C)Cc2nc(NCCCO)c(C#N)cc2CO1,0,-6,1,5,·,·
ON=C1c2ccccc2-c2ccc(O)cc21,·,14,·,-7,·,·
Cc1ccc(N2CCN(S(=O)(=O)N3CCCCC3)CC2)c(C)c1,0,-104,37*,9,4,132*
COc1cc(OC)c(C=Cc2ccncn2)c(OC)c1,·,12,·,0,·,·
O=C(NCc1ccc(Cl)cc1)N1CCN(Cc2ccccc2)CC1,·,12,·,0,·,·
COc1cc(/C=C/C(=O)OCC(=O)Nc2ccc3c(c2)OCCO3)ccc1O,1,17,1,-1,·,·
COc1cc(C(=O)NNC(=S)NC(=O)c2ccc(Cl)cc2)cc(OC)c1OC,6,-9,13*,35,44*,36*
CCCCC(CC)C(=O)Nc1ncc([N+](=O)[O-])s1 (stereo not given),14,-36,13*,29,16,6
Cc1nnc(SCc2nc(N)nc(Nc3ccccc3)n2)s1,1,-13,0,-1,·,·
COc1ccc(C(=O)NC(=S)NNC(=O)c2c(-c3ccccc3)noc2C)cc1OC,19,1,19*,33,18,24*
CCOc1ccc(C=NNc2ccc(S(=O)(=O)Nc3ccccc3C(=O)O)cc2[N+](=O)[O-])cc1,·,10,·,-1,·,·
C=CCN1C=CC(=C/C=C(/C#N)C(=O)OCC)C=C1,16,-35,12*,71*,18,14*
O=S(=O)(C=C(c1ccccc1)c1ccccc1)c1ccccc1,0,-4,83*,1,-2,64*
Cc1ccc(S(=O)(=O)N2CCC(C)CC2)c([N+](=O)[O-])c1,-1,6,48*,-3,-1,60*
